Values after ≈ are worked out from the molar mass of the structure shown.
What was measured:
[1] = test system: Staphylococcus aureus; assay: Antibacterial activity against Staphylococcus aureus; type: functional
[2] = test system: Enterococcus faecium; assay: Antibacterial activity against vancomycin-resistant Enterococcus faecium isolate 820; type: functional
How it was run: (§1)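 Wild-type and clinical E. faecium isolates were grown in Enterococcosal broth. Overnight stationary-phase cultures were diluted 1:1000 into fresh medium and incubated with two-fold compound dilutions (seven concentrations) overnight at 37 °C in 96-well plates. The MIC was recorded as the […], and values were rounded.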

[3] = test system: Enterococcus faecium; assay: Antibacterial activity against vancomycin-sensitive Enterococcus faecium isolate 987
[4] = test system: Enterococcus faecium; assay: Antibacterial activity against vancomycin-resistant Enterococcus faecium isolate 243; type: functional; how it was run: as §1
[5] = test system: Staphylococcus aureus; assay: Antibacterial activity against vancomycin-sensitive Staphylococcus aureus ATCC 6538P; type: functional
[6] = test system: Enterococcus faecium; assay: Antibacterial activity against vancomycin-resistant Enterococcus faecium isolate 449; type: functional; how it was run: as §1
[7] = Enterococcus faecium, isolate 243, read-out: MIC
[8] = Staphylococcus aureus, ATCC 6538P, read-out: MIC

SMILES	MIC [1]	MIC [2]	MIC [3]	MIC [4, 7]	MIC [5, 8]	MIC [6]	MIC [4]	MIC [5]
C=CCOc1ccc2ccccc2c1-c1c(OCC(=O)N[C@H](CCCCN)C(=O)N[C@H](CCCNC(=N)N)C(=O)N[C@@H](CC=C)C(=O)OCc2ccccc2)ccc2ccccc12	2 µM (≈ 1.71 µg/mL)							
C=CCOc1ccc2ccccc2c1-c1c(OCCCC(=O)N[C@H](CCCNC(=N)N)C(=O)OCc2ccccc2)ccc2ccccc12	5 µM (≈ 3.29 µg/mL)							
C=CCc1cc2ccccc2c(-c2c(OC)c(CC(NC(C)=O)C(=O)N[C@H](CCCNC(=N)N)C(=O)N[C@@H](CC=C)C(=O)OC)cc3ccccc23)c1OC (some centres undefined)	2 µM (≈ 1.5 µg/mL)							
NCCCC[C@@H](NC(=O)CCCOc1ccc2ccccc2c1-c1c(OCCCC(=O)N[C@H](CCCCN)C(=O)OCc2ccccn2)ccc2ccccc12)C(=O)OCc1ccccn1		> 129 µM	> 129 µM	> 129 µM	129 µM (≈ 116 µg/mL)	> 129 µM		
N=C(N)NCCCC[C@@H](NC(=O)CCCOc1ccc2ccccc2c1-c1c(OCCCC(=O)N[C@H](CCCCNC(=N)N)C(=O)OCc2cccc3ccccc23)ccc2ccccc12)C(=O)OCc1cccc2ccccc12		54 µM (≈ 58.3 µg/mL)	> 108 µM	> 109 µM	7 µM (≈ 7.56 µg/mL)	109 µM (≈ 118 µg/mL)		
N=C(N)NCCC[C@@H](NC(=O)CCCOc1ccc2ccccc2c1-c1c(OCCCC(=O)N[C@H](CCCNC(=N)N)C(=O)OCc2ccccn2)ccc2ccccc12)C(=O)OCc1ccccn1		> 122 µM	> 122 µM	> 122 µM	15 µM (≈ 14.3 µg/mL)	> 122 µM		
N=C(N)NCCC[C@@H](NC(=O)CCCOc1ccc2ccccc2c1-c1c(OCCCC(=O)N[C@H](CCCNC(=N)N)C(=O)NCc2ccccc2)ccc2ccccc12)C(=O)NCc1ccccc1		122 µM (≈ 116 µg/mL)	122 µM (≈ 116 µg/mL)	61 µM (≈ 57.9 µg/mL)	2 µM (≈ 1.9 µg/mL)	61 µM (≈ 57.9 µg/mL)		
NCCCC[C@@H](NC(=O)CCCOc1ccc2ccccc2c1-c1c(OCCCC(=O)N[C@H](CCCCN)C(=O)OCc2ccccc2)ccc2ccccc12)C(=O)OCc1ccccc1		65 µM (≈ 58.2 µg/mL)	129 µM (≈ 115 µg/mL)	129 µM (≈ 115 µg/mL)	4 µM (≈ 3.58 µg/mL)	65 µM (≈ 58.2 µg/mL)		
COC(=O)[C@@H](CCCCN)NC(=O)CCCOc1ccc2ccccc2c1-c1c(OCCCC(=O)N[C@H](CCCCN)C(=O)OC)ccc2ccccc12					> 153 µM			
N=C(N)NCCCC[C@@H](NC(=O)CCCOc1ccc2ccccc2c1-c1c(OCCCC(=O)N[C@H](CCCCNC(=N)N)C(=O)OCc2ccccc2)ccc2ccccc12)C(=O)OCc1ccccc1		59 µM (≈ 57.8 µg/mL)	119 µM (≈ 117 µg/mL)	59 µM (≈ 57.8 µg/mL)	4 µM (≈ 3.92 µg/mL)	59 µM (≈ 57.8 µg/mL)		
NCCCC[C@@H](NC(=O)CCCOc1ccc2ccccc2c1-c1c(OCCCC(=O)N[C@H](CCCCN)C(=O)OCc2cccc3ccccc23)ccc2ccccc12)C(=O)OCc1cccc2ccccc12		59 µM (≈ 58.7 µg/mL)	117 µM (≈ 116 µg/mL)	> 117 µM	7 µM (≈ 6.97 µg/mL)	117 µM (≈ 116 µg/mL)		
COC(=O)[C@@H](CCCNC(=N)N)NC(=O)CCCOc1ccc2ccccc2c1-c1c(OCCCC(=O)N[C@H](CCCNC(=N)N)C(=O)OC)ccc2ccccc12		> 143 µM			18 µM (≈ 14.4 µg/mL)	> 143 µM		
N=C(N)NCCC[C@@H](NC(=O)CCCOc1ccc2ccccc2c1-c1c(OCCCC(=O)N[C@H](CCCNC(=N)N)C(=O)OCc2ccccc2)ccc2ccccc12)C(=O)OCc1ccccc1 (stereo in doubt; 21)		31 µM (≈ 29.5 µg/mL)	31 µM (≈ 29.5 µg/mL)	61 µM (≈ 58 µg/mL)	2 µM (≈ 1.9 µg/mL)	31 µM (≈ 29.5 µg/mL)		
Cl.Cl.N=C(N)NCCC[C@@H](NC(=O)CCCOc1ccc2ccccc2c1-c1c(OCCCC(=O)N[C@H](CCCNC(=N)N)C(=O)OCc2ccccc2)ccc2ccccc12)C(=O)OCc1ccccc1 (stereo in doubt; 22)							31 µM	4 µM
CN[C@H](CC(C)C)C(=O)N[C@H]1C(=O)N[C@@H](CC(N)=O)C(=O)N[C@H]2C(=O)N[C@H]3C(=O)N[C@H](C(=O)N[C@H](C(=O)O)c4cc(O)cc(O)c4-c4cc3ccc4O)[C@H](O)c3ccc(c(Cl)c3)Oc3cc2cc(c3O[C@@H]2O[C@H](CO)[C@@H](O)[C@H](O)[C@H]2O[C@H]2C[C@](C)(N)[C@H](O)[C@H](C)O2)Oc2ccc(cc2Cl)[C@H]1O [VANCOMYCIN]		> 86 µM	< 1 µM	1 µM (≈ 1.45 µg/mL)	1 µM (≈ 1.45 µg/mL)	43 µM (≈ 62.3 µg/mL)		

Reference: ChEMBL document CHEMBL1817589, “Synthesis and antibacterial activity of C2-symmetric binaphthyl scaffolded amino acid derivatives” (2011)
